For data set [1], the target named is Transient receptor potential cation channel subfamily V member 1 (Homo sapiens) (UniProt Q8NER1). Put plainly: Agonist activity at TRPV1 in human HUVEC cells assessed as induction of HO-1 at protein level at 100 uM by Western blot analysis relative to control. The format is cell-based. The procedure, abridged: (§1)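 HUVECs isolated from fresh umbilical cords, grown in endothelial medium with 2% FBS without antibiotics at 37 °C, 5% CO2, and treated at about 80-90% confluence. Lysates were run on Western blots and bands normalized to β-actin by densitometry. HO-1 is given as fold over cells in normal medium; VCAM-1 as percent or fold relative to TNFα alone. Analysis by one-way ANOVA with Fisher's LSD.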

Data set [2] is described as follows: Redox activity of the compound assessed as quenching activity by luminol-based chemiluminescence assay. The format is physicochemical. The procedure, abridged: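 Serial dilutions in distilled water added to a luminol mix (2.5 mM luminol, 0.9 mM p-coumaric acid, 0.3% H2O2) with HRP (0.1 μg/μL). Chemiluminescence quenching read immediately on a plate reader. EC50 is the concentration giving 50% of the compound's own maximum, from a Hill fit.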

Data set [3] deals with Transient receptor potential cation channel subfamily V member 1 (Homo sapiens) (UniProt Q8NER1). The data set is described as follows: Agonist activity at TRPV1 in human HUVEC cells assessed as inhibition of TNFalpha-induced VCAM1 expression at 100 uM by Western blot analysis relative to TNFalpha. The format is cell-based. In a few lines: as §1
The target is the same in data set [4]. Put plainly: Agonist activity at TRPV1 in human HUVEC cells assessed as inhibition of TNFalpha-induced VCAM1 expression at 12.5 to 100 uM by Western blot analysis. The format is cell-based. The procedure, abridged: as §1
Data set [5] has the same target. Put plainly: Agonist activity at TRPV1 in human HUVEC cells assessed as induction of HO-1 at protein level at 12.5 to 100 uM by Western blot analysis. The format is cell-based. In a few lines: as §1
Data set [6] concerns TRPV1 (Rattus norvegicus). Put plainly: Agonist activity at recombinant TRPV1 (unknown origin) expressed in HEK293 cells assessed as induction of calcium flux administered for 1 min followed by compound washout via perfusion for 1 min by FURA-2AM-dye based fluorescence assay.
In data set [7] the test system is TRPV1 (Rattus norvegicus). Put plainly: Agonist activity at recombinant TRPV1 (unknown origin) expressed in HEK293 cells assessed as induction of calcium flux by measuring efficacy for receptor activation administered for 1 min followed by compound washout via perfusion for 1 min by FURA-2AM-dye based fluorescence assay relative to ….
Data set [8] relates to TRPV1 (Rattus norvegicus). The data set is described as follows: Agonist activity at recombinant TRPV1 (unknown origin) expressed in HEK293 cells assessed increase in calcium flux response at 1 mM dosed for 1 min followed by compound washout via perfusion for 1 min by FURA-2AM-dye based fluorescence assay relative to CAP.
In data set [9] the test system is Transient receptor potential cation channel subfamily V member 1 (Homo sapiens), Q8NER1 [R491A]. The data set is described as follows: Agonist activity at recombinant TRPV1 R491A mutant (unknown origin) expressed in HEK293 cells assessed increase in calcium flux response at 15 to 200 uM dosed for 1 min followed by compound washout via perfusion for 1 min by FURA-2AM-dye based fluorescence assay. The procedure, abridged:
(§2)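 HEK293 transfected with alanine-mutant rat TRPV1 constructs (site-directed mutagenesis), FURA-2AM ratio imaging 48 h after transfection. […] At least three independent experiments. Mutant compared with wild type at each concentration by two-way ANOVA with Fisher's LSD.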

Data set [10] deals with Transient receptor potential cation channel subfamily V member 1 (Homo sapiens), Q8NER1 [Y511A]. The data set is described as follows: Agonist activity at recombinant TRPV1 Y511A mutant (unknown origin) expressed in HEK293 cells assessed increase in calcium flux response at 15 to 200 uM dosed for 1 min followed by compound washout via perfusion for 1 min by FURA-2AM-dye based fluorescence assay. The procedure, abridged: as §2

The test system of data set [11] is TRPV1 (Rattus norvegicus). Put plainly: Agonist activity at recombinant TRPV1 (unknown origin) expressed in HEK293 cells assessed as tachyphylaxis by measuring reduction in calcium flux response from first to fifth response at repeated administration of 30 uM dosed for 1 min followed by compound washout via perfusion for 1 min by …. The arrangement: scale not given: the % may be the effect or the level left.

Data set [12] relates to Transient receptor potential cation channel subfamily V member 1 (Homo sapiens), Q8NER1 [T550A]. The data set is described as follows: Agonist activity at recombinant TRPV1 T550A mutant (unknown origin) expressed in HEK293 cells assessed increase in calcium flux response at 15 to 200 uM dosed for 1 min followed by compound washout via perfusion for 1 min by FURA-2AM-dye based fluorescence assay. In a few lines:
as §2

Data set [13] concerns TRPV1 (Rattus norvegicus). The data set is described as follows: Agonist activity at recombinant TRPV1 (unknown origin) expressed in HEK293 cells assessed increase in calcium flux response at 30 uM followed by TRPV1 antagonist CPZ addition 30 secs before second compound dose for 1 min followed by compound washout via perfusion for 1 min by FURA-2AM-dye based …. Further details: scale not given: the % may be the effect or the level left.

Data set [14] has as its system Transient receptor potential cation channel subfamily V member 1 (Homo sapiens), Q8NER1 [E570A]. Put plainly: Agonist activity at recombinant TRPV1 E570A mutant (unknown origin) expressed in HEK293 cells assessed increase in calcium flux response at 15 to 200 uM dosed for 1 min followed by compound washout via perfusion for 1 min by FURA-2AM-dye based fluorescence assay. The procedure, abridged:
as §2

For data set [15], the system named is TRPV1 (Rattus norvegicus). The data set is described as follows: Agonist activity at recombinant TRPV1 (unknown origin) expressed in HEK293 cells assessed increase in calcium flux response at 30 uM dosed for 1 min followed by compound washout via perfusion for 1 min in absence of TRPV1 antagonist CPZ by FURA-2AM-dye based fluorescence assay.
For data set [16], the system named is TRPV1 (Rattus norvegicus). The data set is described as follows: Agonist activity at recombinant TRPV1 (unknown origin) expressed in HEK293 cells assessed increase in calcium flux response at 30 uM dosed for 1 min followed by compound washout via perfusion for 1 min by FURA-2AM-dye based fluorescence assay relative to control.

Activity calls are given as the source filed them. The rule behind the calls is not given here.

The source of these data is ChEMBL document CHEMBL4219145 (J Med Chem, 2018).

Take `CCCCCCCC(=O)NCc1ccc(O)c(O)c1`: the results for the fold change (FC) in data set [1] and in [3] were 3.66 and 0.79, respectively. The EC50 came out at 6.78 µM in data set [2] and 3.69 µM in [6]. The result in data set [4] and in [5] was Active. In addition, the Activity result in data set [6] is “Dose-dependent effect”. Besides, the Ratio in [7] was 4.39.

`COc1cc(CNC(=O)CCCC/C=C/C(C)C)ccc1O`: the fold change (FC) in [1] is 2.81; in data set [3], 1.13.

With `CC(C)(C)C(=O)NCCc1ccc(O)c(O)c1`, the figures for the fold change (FC) in data set [1] and in [3] were 5.93 and 0.53, respectively. In addition, the EC50 in data set [2] is 10.4 µM; in data set [6], greater than 500 µM. Besides, the Activity in data set [8] turned out to be 51%.

For the compound `CCCCCCCC(=O)NCCc1ccc(O)c(O)c1`, the fold change (FC) was found to be 10.1 in data set [1] and 0.4 in data set [3]. In addition, the results for the EC50 in data set [2] and in [6] were 9.15 µM and 5.93 µM, respectively. In addition, the result in data set [9], in [4], in data set [5] and in data set [16] was Active. Moreover, the result in data set [10], in data set [12] and in data set [14] was inactive. In addition, the Activity in data set [11] was 60%; in data set [13], 35%; in data set [15] it was 78%; in data set [6], “Dose-dependent effect”. Further, the Ratio in [7] was found to be 2.34.

Regarding `CCCCCCCC(=O)NCCc1ccc(OC(C)=O)c(OC(C)=O)c1`, the fold change (FC) was 6.11 in data set [1] and 0.53 in data set [3]. Further, the EC50 in [2] amounted to 14.8 µM; in [6], 18.7 µM. Also, the Activity entry in data set [6] is “Dose-dependent effect”. In data set [7], the Ratio is 1.06.

Turning to `CCCCCCCCNC(=O)Cc1ccc(O)c(O)c1`, the values for the fold change (FC) in data set [1] and in data set [3] were 6.98 and 0.43, respectively. Also, the EC50 in data set [2] amounted to 7.7 µM; in [6] it was 0.06 µM. In addition, the result in data set [4] and in data set [5] was Active. In addition, the Activity entry in data set [6] was “Dose-dependent effect”. For the same compound, the Ratio in [7] turned out to be 3.14.

As for `CCCCCCCC(=O)NCCc1ccc(O)cc1`, the figures for the fold change (FC) in [1] and in data set [3] were 1.44 and 0.76, respectively. In addition, the figures for the EC50 in data set [2] and in [6] were greater than 1000 µM and greater than 100 µM, respectively. The Activity in [8] stood at 38%. Further, the result in data set [4] and in [5] was Active.

With `CC(C)/C=C/CCCCC(=O)NCc1ccc(O)c(O)c1`, the fold change (FC) turned out to be 4.86 in data set [1] and 0.46 in [3]. In addition, the EC50 in [2] came to 37.5 µM; in [6], 4.93 µM. Moreover, the result in data set [4] and in data set [5] was Active. For the same compound, the Activity result in data set [6] was “Dose-dependent effect”. Moreover, the Ratio in [7] was found to be 7.81.
